Each block holds one molecule with its values, some of them ahead of it.
Key:
Cytochrome P450 26A1 = target: T1, Cytochrome P450 26A1 (Homo sapiens, UniProt O43174); assay: Inhibition of CYP26 expressed in human T47D cell line
T1 sequence (O43174 whole entry): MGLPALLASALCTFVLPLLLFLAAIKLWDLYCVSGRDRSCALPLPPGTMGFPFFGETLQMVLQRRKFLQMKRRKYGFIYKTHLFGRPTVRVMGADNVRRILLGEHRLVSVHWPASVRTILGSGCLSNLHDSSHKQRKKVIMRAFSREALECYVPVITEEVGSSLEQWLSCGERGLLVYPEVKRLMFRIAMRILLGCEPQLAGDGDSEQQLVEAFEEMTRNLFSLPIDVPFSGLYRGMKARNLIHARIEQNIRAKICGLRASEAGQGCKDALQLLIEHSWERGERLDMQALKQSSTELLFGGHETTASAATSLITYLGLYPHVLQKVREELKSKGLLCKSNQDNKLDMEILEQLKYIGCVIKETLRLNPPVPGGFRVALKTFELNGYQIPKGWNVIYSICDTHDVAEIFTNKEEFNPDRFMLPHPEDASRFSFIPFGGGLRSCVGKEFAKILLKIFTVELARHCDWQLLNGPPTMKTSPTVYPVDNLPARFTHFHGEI

Cytochrome P450 3A4 = Cytochrome P450 3A4 (Homo sapiens, UniProt P08684)
T47D = assay: Activity against human T47D cell line; assay type: functional
[1] = Bioavailability in CD1 mouse; conditions: in vivo
Cytochrome P450 1A2 = target: T2, Cytochrome P450 1A2 (Homo sapiens, UniProt P05177)
T2 sequence (P05177 whole entry): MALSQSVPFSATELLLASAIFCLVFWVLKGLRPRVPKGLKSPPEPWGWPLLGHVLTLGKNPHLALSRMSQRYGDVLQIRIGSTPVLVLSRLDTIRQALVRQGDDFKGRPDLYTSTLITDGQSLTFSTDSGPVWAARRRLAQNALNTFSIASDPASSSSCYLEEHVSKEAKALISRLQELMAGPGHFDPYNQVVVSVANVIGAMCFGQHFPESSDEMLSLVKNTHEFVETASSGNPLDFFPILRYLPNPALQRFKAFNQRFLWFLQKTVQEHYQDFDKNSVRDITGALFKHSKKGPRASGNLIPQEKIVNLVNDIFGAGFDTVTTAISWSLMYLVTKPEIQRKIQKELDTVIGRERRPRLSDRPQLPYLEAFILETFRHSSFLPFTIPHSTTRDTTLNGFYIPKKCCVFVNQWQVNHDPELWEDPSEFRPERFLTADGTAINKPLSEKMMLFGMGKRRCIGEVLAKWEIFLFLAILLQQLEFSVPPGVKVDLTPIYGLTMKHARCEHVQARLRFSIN

Cytochrome P450 2D6 = Cytochrome P450 2D6 (Homo sapiens, UniProt P10635)
Cytochrome P450 2C9 = Cytochrome P450 2C9 (Homo sapiens, UniProt P11712)
Mus musculus [2] = species: Mus musculus; conditions: in vivo, po, 5 mg/kg
in vivo [3] = conditions: CD1, mouse, po, 5 mg/kg
in vivo [4] = conditions: CD1, mouse, iv, 1 mg/kg
[5] = Plasma concentration in CD1 mouse at 5 mg/kg, po after 2 hrs co-administered with 3-[6-(2-dimethylamino- 1-imidazol-1-yl-propyl)-naphthalen-2-yloxy]- 2,2-dimethyl-propionic acid at 10 mg/kg, po; assay type: ADME, organism-based
Outline: (§1)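 Female CD-1 mice, about six weeks old, got atRA at 5 mg/kg by gavage (0.5 mg/mL in 1.5% v/v DMSO/safflower oil, 10 mL/kg). This was given immediately before the inhibitor at 10 mg/kg orally in water for injection. Three mice per timepoint gave cardiac EDTA blood. Plasma was acetonitrile-precipitated, and atRA was read by HPLC-UV against blank mouse plasma standards. AUC came from noncompartmental analysis of median values.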

[6] = Plasma concentration in CD1 mouse at 5 mg/kg, po after 8 hrs co-administered with 3-[6-(2-dimethylamino- 1-imidazol-1-yl-propyl)-naphthalen-2-yloxy]- 2,2-dimethyl-propionic acid at 10 mg/kg, po; assay type: ADME, organism-based; outline: as §1
Mus musculus [7] = assay: AUC(0-tz) in CD1 mouse at 5 mg/kg, po co-administered with 3-[6-(2-dimethylamino- 1-imidazol-1-yl-propyl)-naphthalen-2-yloxy]- 2,2-dimethyl-propionic acid at 10 mg/kg, po; assay type: ADME, organism-based, Plasma; conditions: in vivo; outline: as §1
[8] = Plasma concentration in CD1 mouse at 5 mg/kg, po after 2 hrs co-administered with 3-[6-(2-dimethylamino- 1-imidazol-1-yl-butyl)-naphthalen-2-yloxy]- 2,2-dimethyl-propionic acid at 10 mg/kg, po; assay type: ADME, organism-based; outline: as §1
[9] = Plasma concentration in CD1 mouse at 5 mg/kg, po after 8 hrs co-administered with 3-[6-(2-dimethylamino- 1-imidazol-1-yl-butyl)-naphthalen-2-yloxy]- 2,2-dimethyl-propionic acid at 10 mg/kg, po; assay type: ADME, organism-based; outline: as §1
Mus musculus [10] = assay: AUC(0-tz) in CD1 mouse at 5 mg/kg, po co-administered with 3-[6-(2-dimethylamino- 1-imidazol-1-yl-butyl)-naphthalen-2-yloxy]- 2,2-dimethyl-propionic acid at 10 mg/kg, po; assay type: ADME, organism-based, Plasma; conditions: in vivo; outline: as §1
[11] = Plasma concentration in CD1 mouse at 5 mg/kg, po after 2 hrs; assay type: ADME, organism-based; set-up: dose 5 mg/kg, route oral
Outline: (§2)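 Female CD-1 mice, about six weeks old, got atRA by oral gavage at 10 mL/kg (5 mg/kg), from a 0.5 mg/mL solution in 1.5% v/v DMSO in safflower oil. Three mice per timepoint gave terminal cardiac blood in EDTA.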

[12] = Plasma concentration in CD1 mouse at 5 mg/kg, po after 8 hrs; assay type: ADME, organism-based; set-up: dose 5 mg/kg, route oral; outline: as §2
Mus musculus [13] = assay: AUC(0-tz) in CD1 mouse at 5 mg/kg, po; assay type: ADME, organism-based, Plasma; set-up: dose 5 mg/kg, route oral; conditions: in vivo; outline: as §2

Cytochrome P450 3A4, sequence (P08684 whole entry): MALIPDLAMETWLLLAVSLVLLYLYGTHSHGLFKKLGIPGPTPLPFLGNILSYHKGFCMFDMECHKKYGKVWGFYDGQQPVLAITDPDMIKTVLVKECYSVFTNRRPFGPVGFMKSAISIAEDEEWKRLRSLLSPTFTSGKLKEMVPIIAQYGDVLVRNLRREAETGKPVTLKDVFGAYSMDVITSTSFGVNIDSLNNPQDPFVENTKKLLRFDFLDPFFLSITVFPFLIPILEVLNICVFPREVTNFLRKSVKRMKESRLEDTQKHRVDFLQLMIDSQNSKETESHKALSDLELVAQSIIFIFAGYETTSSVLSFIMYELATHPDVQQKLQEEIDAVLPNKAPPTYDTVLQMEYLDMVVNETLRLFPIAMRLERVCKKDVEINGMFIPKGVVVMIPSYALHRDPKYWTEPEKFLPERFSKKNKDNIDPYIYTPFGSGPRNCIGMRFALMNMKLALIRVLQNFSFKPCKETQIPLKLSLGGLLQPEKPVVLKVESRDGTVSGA
Cytochrome P450 2D6, sequence (P10635 whole entry): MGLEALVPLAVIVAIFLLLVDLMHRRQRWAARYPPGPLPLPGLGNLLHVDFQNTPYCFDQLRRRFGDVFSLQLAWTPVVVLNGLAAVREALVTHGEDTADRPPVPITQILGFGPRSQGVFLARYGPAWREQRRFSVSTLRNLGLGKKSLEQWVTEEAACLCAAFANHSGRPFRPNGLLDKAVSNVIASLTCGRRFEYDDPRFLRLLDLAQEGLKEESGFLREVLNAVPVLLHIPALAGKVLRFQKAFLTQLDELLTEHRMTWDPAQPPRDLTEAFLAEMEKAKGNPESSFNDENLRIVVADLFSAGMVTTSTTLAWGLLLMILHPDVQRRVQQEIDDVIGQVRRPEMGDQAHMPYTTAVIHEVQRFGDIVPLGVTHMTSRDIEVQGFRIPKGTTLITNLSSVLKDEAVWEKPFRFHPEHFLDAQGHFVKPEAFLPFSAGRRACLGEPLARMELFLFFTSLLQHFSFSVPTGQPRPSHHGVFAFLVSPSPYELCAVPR
Cytochrome P450 2C9, sequence (P11712 whole entry): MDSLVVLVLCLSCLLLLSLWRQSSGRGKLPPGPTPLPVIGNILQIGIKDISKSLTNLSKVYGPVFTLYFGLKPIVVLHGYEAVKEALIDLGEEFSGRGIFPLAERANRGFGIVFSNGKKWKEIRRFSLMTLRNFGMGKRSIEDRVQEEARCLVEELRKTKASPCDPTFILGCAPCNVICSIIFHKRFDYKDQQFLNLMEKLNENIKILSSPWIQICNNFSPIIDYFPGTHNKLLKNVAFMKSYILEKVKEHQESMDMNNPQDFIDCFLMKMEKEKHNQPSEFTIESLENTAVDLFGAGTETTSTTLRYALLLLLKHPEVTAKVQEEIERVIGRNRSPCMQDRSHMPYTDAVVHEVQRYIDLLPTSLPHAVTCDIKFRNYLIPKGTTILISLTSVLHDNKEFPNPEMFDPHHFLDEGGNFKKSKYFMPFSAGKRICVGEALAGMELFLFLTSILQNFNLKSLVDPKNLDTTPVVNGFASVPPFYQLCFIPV

IC50 (Cytochrome P450 26A1): 403 nM
SMILES: CN(C)C[C@@H](c1ccc2cc(OCC(C)(C)C(=O)O)ccc2c1)n1ccnc1

IC50 (Cytochrome P450 26A1): 60 nM
SMILES: CCCCN(C)[C@H](C)[C@@H](c1ccc2cc(OCC(C)(C)C(=O)O)ccc2c1)n1ccnc1

IC50 (Cytochrome P450 26A1): 1.4 nM
IC50 (Cytochrome P450 3A4): 1010 nM
SMILES: CCN(CC)[C@H](C)[C@@H](c1ccc2cc(OCC3(C(=O)O)CCCC3)ccc2c1)n1ccnc1

IC50 (Cytochrome P450 26A1): 34.7 nM
IC50 (Cytochrome P450 3A4): 7500 nM
SMILES: C[C@H]([C@@H](c1ccc2cc(OCC3(C(=O)O)CC3)ccc2c1)n1ccnc1)N(C)C

IC50 (Cytochrome P450 26A1): 1.6 nM
IC50 (Cytochrome P450 3A4): 800 nM
SMILES: CC(C)N(C)[C@H](C)[C@@H](c1ccc2cc(OCC3(C(=O)O)CCCC3)ccc2c1)n1ccnc1

IC50 (Cytochrome P450 26A1): 40 nM
IC50 (Cytochrome P450 3A4): 7000 nM
SMILES: C[C@H]([C@@H](c1ccc2cc(OCC3(C(=O)O)CCC3)ccc2c1)n1ccnc1)N(C)C

IC50 (Cytochrome P450 26A1): 125 nM
SMILES: C[C@H]([C@@H](c1ccc2cc(OCC(C)(C)C(=O)O)ccc2c1)n1ccnc1)N(C)C1CCCCC1

IC50 (Cytochrome P450 26A1): 3 nM
SMILES: CC(C)N(C)[C@H](C)[C@@H](c1ccc2cc(OCC(C)(C)C(=O)O)ccc2c1)n1ccnc1

IC50 (Cytochrome P450 26A1): 11.2 nM
bioavailability [1]: 99%
IC50 (Cytochrome P450 3A4): 8000 nM
IC50 (Cytochrome P450 1A2): > 5000 nM
IC50 (Cytochrome P450 2D6): > 5000 nM
IC50 (Cytochrome P450 2C9): > 5000 nM
AUC (Mus musculus [2]): 17500 ng·h/mL
Cmax (in vivo [3]): 23 µM
half-life (in vivo [4]): 2.46 h
SMILES: C[C@H]([C@@H](c1ccc2cc(OCC3(C(=O)O)CCCCC3)ccc2c1)n1ccnc1)N(C)C
Activity (T47D): <100 nM

IC50 (Cytochrome P450 26A1): 4.2 nM
bioavailability [1]: 99%
IC50 (Cytochrome P450 3A4): 2300 nM
IC50 (Cytochrome P450 1A2): > 5000 nM
IC50 (Cytochrome P450 2D6): > 5000 nM
IC50 (Cytochrome P450 2C9): > 5000 nM
AUC (Mus musculus [2]): 18900 ng·h/mL
Cmax (in vivo [3]): 13 µM
half-life (in vivo [4]): 7.1 h
SMILES: CCN(C)[C@H](C)[C@@H](c1ccc2cc(OCC3(C(=O)O)CCCC3)ccc2c1)n1ccnc1
Activity (T47D): <100 nM

SMILES: C[C@H]([C@@H](c1ccc2cc(OCC(C)(C)C(=O)O)ccc2c1)n1ccnc1)N(C)C
Activity (T47D): 125 nM

IC50 (Cytochrome P450 26A1): 5 nM
SMILES: CCN(CC)[C@H](C)[C@@H](c1ccc2cc(OCC(C)(C)C(=O)O)ccc2c1)n1ccnc1

IC50 (Cytochrome P450 26A1): 34 nM
IC50 (Cytochrome P450 3A4): 2150 nM
SMILES: C[C@H]([C@@H](c1ccc2cc(OCC(C)(C)C(=O)O)ccc2c1)n1ccnc1)N1CCOCC1

IC50 (Cytochrome P450 26A1): 1.3 nM
bioavailability [1]: 73%
IC50 (Cytochrome P450 1A2): > 5000 nM
IC50 (Cytochrome P450 2D6): > 5000 nM
IC50 (Cytochrome P450 2C9): > 5000 nM
AUC (Mus musculus [2]): 5430 ng·h/mL
Cmax (in vivo [3]): 6.7 µM
half-life (in vivo [4]): 2.76 h
SMILES: CC[C@H]([C@@H](c1ccc2cc(OCC(C)(C)C(=O)O)ccc2c1)n1ccnc1)N(C)C
Activity (T47D): <5 nM

IC50 (Cytochrome P450 26A1): 583 nM
SMILES: C[C@H]([C@@H](c1ccc2cc(OCC(C)(C)C(=O)O)ccc2c1)n1ccnc1)N1CCCC1

IC50 (Cytochrome P450 26A1): 9 nM
SMILES: CCN(C)[C@H](C)[C@@H](c1ccc2cc(OCC(C)(C)C(=O)O)ccc2c1)n1ccnc1

IC50 (Cytochrome P450 26A1): 7.3 nM
bioavailability [1]: 77%
IC50 (Cytochrome P450 3A4): 8200 nM
IC50 (Cytochrome P450 1A2): > 5000 nM
IC50 (Cytochrome P450 2D6): > 5000 nM
IC50 (Cytochrome P450 2C9): > 5000 nM
AUC (Mus musculus [2]): 5800 ng·h/mL
Cmax (in vivo [3]): 5.5 µM
half-life (in vivo [4]): 2.49 h
SMILES: C[C@H]([C@@H](c1ccc2cc(OCC3(C(=O)O)CCCC3)ccc2c1)n1ccnc1)N(C)C
Activity (T47D): <100 nM

IC50 (Cytochrome P450 26A1): 37 nM
SMILES: CCC(CC)(COc1ccc2cc([C@H]([C@@H](C)N(C)C)n3ccnc3)ccc2c1)C(=O)O

IC50 (Cytochrome P450 26A1): 46.7 nM
IC50 (Cytochrome P450 3A4): > 20000 nM
SMILES: C[C@H]([C@@H](c1ccc2cc(OCC3(C(=O)O)CCOCC3)ccc2c1)n1ccnc1)N(C)C

IC50 (Cytochrome P450 26A1): 26 nM
SMILES: CN(C)C(C)(C)[C@@H](c1ccc2cc(OCC(C)(C)C(=O)O)ccc2c1)n1ccnc1

concentration at 2 h [5]: 6.66 µM
concentration at 8 h [6]: 0.04 µM
AUC (Mus musculus [7]): 6470 ng·h/mL
concentration at 2 h [8]: 7.72 µM
concentration at 8 h [9]: 2.73 µM
AUC (Mus musculus [10]): 9900 ng·h/mL
concentration at 2 h [11]: 5.24 µM
concentration at 8 h [12]: < 0.01 µM
AUC (Mus musculus [13]): 1690 ng·h/mL
SMILES: CC1=C(/C=C/C(C)=C/C=C/C(C)=C/C(=O)O)C(C)(C)CCC1 [TRETINOIN]
